One data set has as its system E. coli ΔbamBΔtolC. Briefly: MIC, CLSI broth microdilution. The format is cell-based. Particulars: MH-II broth with dipyridyl. For orientation: Broth dilution looks for growth in wells or tubes with falling amounts of substance.
Data set [1] concerns periplasmic extract of E. coli K12 MG1655. Briefly: acc release from fluorogenic peptides in periplasmic extract. Type of data set: biochemical. Conditions: HPLC analysis (Figure S9).
A short description of data set [2]: Cleavage of acc peptide by human serum. The format is in vitro ADME. Conditions: fluorescence (Figure S8). In short, it runs like this:
(§1)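 Substrate is an N-acetylated peptide with 7-amino-4-carbamoylmethylcoumarin (acc) coupled directly to the P1 residue as an antibiotic surrogate, made by solid-phase synthesis. The substrate is incubated in human or mouse serum, and cleavage is followed as release of free fluorescent amino coumarin.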

Data set [3] in a line: Cleavage of acc peptide by mouse serum. Type of data set: in vitro ADME. Particulars: compared with human serum. In short, it runs like this: as §1
Another data set relates to E. coli ΔsurA. Nature of the data set: MIC, CLSI broth microdilution. The format is cell-based. Conditions: MH-II broth with dipyridyl.
A further data set deals with S. aureus Newman. Briefly: MIC, CLSI broth microdilution. The format is cell-based. Particulars: MH-II broth with dipyridyl.

Bounds are passed on as bounds.

The text below walks through data of PMC7790458 (Journal of the American Chemical Society, 2020).

As usually defined, the MIC is the smallest concentration in the dilution series that meets the test's criterion for growth inhibition. A low value points to inhibition by little substance.

In the case of `CC(=O)NC[C@H]1CN(c2ccc(N3CCN(C(=O)CO)CC3)c(F)c2)C(=O)O1` [eperezolid], the MIC entry with E. coli ΔbamBΔtolC is “susceptible”.
Ac-WSPKYM-acc [compound 1]: in data set [1], the “substrate consumption at the end of the reaction” value is given as “fully consumed”. Further, the “half-life of acc release” value in data set [2] was 3 to 4 h. For the same compound, the “cleavage by mouse serum” value in data set [3] is recorded as “cleaved more rapidly”.
Consider eperezolid-NH2 [compound 5], for which the MIC is over 171 µM against E. coli ΔbamBΔtolC, 43 µM with E. coli ΔsurA and 43 µM with S. aureus Newman.
